Test results published in ChEMBL document CHEMBL3124750 (Bioorg Med Chem Lett, 2014).

Columns and labels:
Striatum [1] = assay: Ratio of drug level from ipsilateral to contralateral in Wistar rat administered as iv measured after 60 mins of postinjection by MicroPET imaging analysis; type: ADME, organism-based; details: in vivo, 1 h
Summary of the method: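 Anesthetized Wistar rats lesioned by AMPA injection into the right striatum 7 days earlier received the [18F] tracer i.v. for microPET. The ratio is bound tracer in the lesion divided by bound tracer in the contralateral side at 60 min post-injection.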

Striatum [2] = assay: Drug uptake in iv dosed AMPA lesioned Wistar rat brain contralateral side of striatum measured after 60 mins by MicroPET imaging analysis; type: ADME, organism-based; details: in vivo, 1 h
Summary of the method: (§1)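 MicroPET on anesthetized Wistar rats 7 days after AMPA injection into the right striatum. The [18F]-labelled tracer was given i.v.; uptake is expressed as percent injected dose per mL (% ID/mL) in the lesioned striatum or the contralateral area at 60 min.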

Striatum [3] = assay: Drug uptake in iv dosed AMPA lesioned Wistar rat brain striatum measured after 60 mins by MicroPET imaging analysis; type: ADME, organism-based; details: in vivo, 1 h; summary of the method: as §1
[4] = Octanol-buffer partition coefficient, log D of the compound at pH 7.4 by HPLC method; type: physicochemical
Summary of the method: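 The HPLC retention time was converted to logD7.4 by calibration against known logD values of similar compounds. C18 column (4.6 x 20 mm, 3.5 µm); A: 5 mM MOPS/(CH3)4NOH pH 7.4; B: 5% MOPS/(CH3)4NOH (100 mM, pH 7.4) in 95% acetonitrile; gradient 98:2 to 0:100; 1.2 mL/min; 25 °C; detection at 254 nm.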

Liver microsome [5] = assay: Drug metabolism in rat liver microsomes assessed as retention time of compound after 30 mins by LC-MS/MS analysis; type: ADME; details: 0.5 h
Summary of the method: (§2)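 Rat liver microsomes, 30 min incubation; metabolites detected by LC-MS and MS-MS. Chromatography: C18 column (2.1 x 150 mm, 5 µm), water/acetonitrile each with 0.05% formic acid, gradient 60:40 to 20:80 over 20 min, 200 µL/min; UV detection at 275 nm; retention times recorded.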

[6] = Displacement of [3H]flunitrazepam from CBR in rat cerebral cortex membrane homogenates; type: cell membranes
Summary of the method: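 Central benzodiazepine receptor counter-screen: competition against [3H]flunitrazepam (Kd = 2.1 nM, used at 0.4 nM) on rat cerebral cortex membrane homogenates; Ki values derived.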

Liver microsome [7] = assay: Drug metabolism in rat liver microsomes assessed as retention time of deethylated M1 metabolite formation after 30 mins by LC-MS/MS analysis; type: ADME; details: 0.5 h; summary of the method: as §2
Liver microsome [8] = assay: Drug metabolism in rat liver microsomes assessed as retention time of hydroxylated M2 metabolite formation after 30 mins by LC-MS/MS analysis; type: ADME; details: 0.5 h; summary of the method: as §2
Translocator protein = Translocator protein (Rattus norvegicus, UniProt P16257); assay: Displacement of [3H]PK11195 from TSPO in rat heart membrane homogenates; type: cell membranes
Liver microsome [9] = assay: Drug metabolism in rat liver microsomes assessed as retention time of hydroxylated M3 metabolite formation after 30 mins by LC-MS/MS analysis; type: ADME; details: 0.5 h; summary of the method: as §2
Liver microsome [10] = assay: Drug metabolism in rat liver microsomes assessed as retention time of dihydroxylated M4 metabolite formation after 30 mins by LC-MS/MS analysis; type: ADME; details: 0.5 h; summary of the method: as §2

Sequence of Translocator protein (P16257 whole entry, looked up): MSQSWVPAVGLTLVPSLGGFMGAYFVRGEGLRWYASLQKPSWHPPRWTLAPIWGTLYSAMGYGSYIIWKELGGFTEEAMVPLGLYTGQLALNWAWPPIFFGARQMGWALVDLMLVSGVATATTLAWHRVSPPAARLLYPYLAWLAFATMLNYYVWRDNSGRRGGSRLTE

Ratio (Striatum [1])	Drug uptake (Striatum [2]) [%ID/ml]	Drug uptake (Striatum [3]) [%ID/ml]	logD [4]	Retention_time (Liver microsome [5]) [min]	Ki [6] [nM]	Retention_time (Liver microsome [7]) [min]	Retention_time (Liver microsome [8]) [min]	Ki (Translocator protein) [nM]	Retention_time (Liver microsome [9]) [min]	Retention_time (Liver microsome [10]) [min]	Structure (SMILES)
1.65											CCC(C)N([11CH3])C(=O)c1cc2ccccc2c(-c2ccccc2Cl)n1 (stereo not drawn)
4.62	0.05	0.24									CCN(CC)C(=O)Cc1c(-c2ccc(C#CCCC[18F])cc2)nn2c(C)cc(C)nc12
			3.61	15.66	> 1000	11.41	11	0.54			CCN(CC)C(=O)Cc1c(-c2ccc(C#CCF)cc2)nn2c(C)cc(C)nc12
			3.67	15.81	> 1000	11.68	11.19	0.74	10.01	5.89	CCN(CC)C(=O)Cc1c(-c2ccc(C#CCCF)cc2)nn2c(C)cc(C)nc12
			4.06	17.05	> 1000	12.08	11.37	0.35	8.92	3.43	CCN(CC)C(=O)Cc1c(-c2ccc(C#CCCCF)cc2)nn2c(C)cc(C)nc12
			4.35	15.81	> 1000	11.68	11.19	0.79	10.01	5.89	CCN(CC)C(=O)Cc1c(-c2ccc(C#CCCCCF)cc2)nn2c(C)cc(C)nc12
	0.08	0.3									CCN(CC)C(=O)Cc1c(-c2ccc(OCC[18F])cc2)nn2c(C)cc(C)nc12 [DPA-714 F-18]
			2.89		> 1000						CCN(CC)C(=O)Cc1c(-c2ccc(OCCF)cc2)nn2c(C)cc(C)nc12 [DPA-714]
